# Screens: PubChem, Broad Institute
# Hits are enriched below; roughly 3.6% of the tested compounds scored in any of these assays.
# HSF-1 act: HSF-1 activators, primary screen, NIH3T3-HGL cells, MG132 stress, luminescence, single point; NIH3T3-HGL HSF-1 luciferase reporter, 8 h; 100% = twice DMSO control signal; AID 504408, 2011; 1.7% of 300,000 active; activation, % at 9 µM;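 active = mean replicate activation of at least 50% with a set share of replicates each reaching 50%; inconclusive = only one of those two conditions met; inactive = mean below 50% and too few replicates reaching it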
# SR-BI uptake up: activators of SR-BI mediated DiI-HDL uptake, primary screen, ldlA[mSR-BI] CHO cells, DiI fluorescence; activation, % at 12.5 µM; 0.096% of 320,000 active; AID 504775, 2011; 3 h; 100 = double the neutral-control signal;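 active = mean replicate activation of at least 60% and every replicate at or above 60%; inconclusive = mean or all-replicate condition met, but not both; inactive = mean below 60% and not all replicates reaching 60%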
#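 Assay system: LDL receptor-deficient CHO ldlA cells overexpressing murine SR-BI / Medium: BSA-supplemented, HEPES-buffered Ham's F12, pH 7.4 / Probe or stimulus: DiI-labelled HDL at 10 µg/mL final / Timing: compound with DiI-HDL co-incubation, 3 h at 37 °C / Technique: bottom-read cell fluorescence after medium removal, ex 550/em 595 nm / Measure: HDL uptake via cellular fluorescence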
# Wnt act: Wnt/beta-catenin pathway activators, primary screen, cell-based, plate reader, single point; Wnt/beta-catenin reporter cell assay, activator; activation, % at 9.35 µM; 1.2% of 300,000 active; in the data active = activation above about 30%, passing the limit was not always enough; inconclusive = no clear call, values can overlap the other calls
# SR-BI DiI inh: inhibitors of SR-BI mediated HDL lipid uptake, primary screen, ldlA[mSR-BI] cells, fluorescence, single point; Scavenger receptor class B member 1 (Mus musculus), Q61009; ldlA[mSR-BI] CHO cells, DiI-HDL uptake fluorescence, 3 h; inhibition, % at 12.5 µM; 0.96% of 320,000 active;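 active = mean replicate inhibition of at least 70% and a set share of replicates each scoring 70 or more; inconclusive = meets just one of the two criteria; inactive = fails both criteria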
# Target sequence (Q61009 whole entry, looked up): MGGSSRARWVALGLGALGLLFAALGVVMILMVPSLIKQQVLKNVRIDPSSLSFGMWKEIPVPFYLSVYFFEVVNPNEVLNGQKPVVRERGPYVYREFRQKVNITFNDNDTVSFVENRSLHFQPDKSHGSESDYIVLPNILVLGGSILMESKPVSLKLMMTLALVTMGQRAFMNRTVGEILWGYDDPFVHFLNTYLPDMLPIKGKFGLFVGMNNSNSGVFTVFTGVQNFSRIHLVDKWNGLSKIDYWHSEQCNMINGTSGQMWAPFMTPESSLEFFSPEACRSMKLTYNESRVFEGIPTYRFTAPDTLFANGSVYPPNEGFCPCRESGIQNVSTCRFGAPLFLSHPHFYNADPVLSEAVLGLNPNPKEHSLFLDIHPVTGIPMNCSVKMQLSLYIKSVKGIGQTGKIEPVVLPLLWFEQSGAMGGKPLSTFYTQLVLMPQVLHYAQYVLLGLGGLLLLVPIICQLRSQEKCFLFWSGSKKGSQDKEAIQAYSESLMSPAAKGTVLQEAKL
# MITF TRPM1 HTS: activators of MITF-driven TRPM1 promoter reporter, primary screen, cell-based, SK-MEL-5, luciferase, single point. SK-MEL-5 TRPM1-promoter luciferase, 24 h; % of positive control, neutral wells = 0. activation, % at 12.5 µM. 0.75% of 300,000 active;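 active = mean activation of at least 80% with every replicate also reaching 80%; inconclusive = mean reaches 80% but some replicate falls short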
# Numbers stand for hits; 0 = inactive; ? = inconclusive; - = no result shown.
SMILES,HSF-1 act,SR-BI uptake up,Wnt act,SR-BI DiI inh,MITF TRPM1 HTS
CN(C)c1ccc(/C=C/C(=O)c2ccccc2O)cc1,58,0,0,0,0
S=C(SCc1nc(-c2ccc(Cl)cc2)no1)N1CCSCC1,-,-,0,-,-
CCOC(=O)CN1CCC(c2cc(-c3ccc(Cl)cc3)n[nH]2)CC1,51.7,0,0,0,-
CC(=O)Nc1cccc(CCc2nc3ccccc3[nH]2)c1,0,?,0,0,0
Cc1ccnc(SCC(=O)c2ccc(Br)cc2)c1C#N,90,0,42,0,0
O=c1oc(-c2cc3ccccc3o2)nc2sc3c(c12)CCCC3,?,0,0,0,101
CCc1sc(C(=O)Nc2ccc(N3CCOCC3)cc2)cc1C,-,0,0,74.7,0
CCOc1ncccc1C(=O)N(C)CC1COc2ccccc2O1 (configuration not stated),175,0,-,0,0
CSCCOC(=O)C1=C(C)NC(=O)NC1c1ccc2c(c1)OCO2 (configuration not stated),56.2,0,0,0,0
Cn1nc(-c2ccccc2)cc1NC(=O)[C@@H]1O[C@H](CO)[C@H](O)[C@H](O)[C@H]1O,-,-,0,-,-
CCOc1ccccc1/C=C/c1onc(C)c1S(=O)(=O)N1CCC(C(=O)N2CCCCCC2)CC1,0,0,0,92.1,0
COc1ccccc1CC(=O)Nc1ccc2c(c1)OC1(CCCC1)O2,-,0,0,0,0
c1ccc(-c2nc3cnccn3c2Nc2ccc3c(c2)OCCO3)cc1,0,0,0,0,0
COc1ccc(-c2csc(NC(=S)NC(=O)/C=C/c3ccco3)n2)cc1OC,0,0,0,75.9,0
COC(=O)c1cc2c(c3c4cc(OC)ccc4n(S(=O)(=O)c4cccc(C)c4)c13)C(=O)N(C)C2,-,-,0,-,-
Cc1ccc(C(=O)CSc2nc(C(C)C)nc3ccccc23)cc1,0,0,36,0,0
CCCCN1CC(COCc2ccccc2)Oc2cccc(OCCN3C(=O)[C@@H]4[C@H](C3=O)C3C=C[C@H]4C3)c2S1(=O)=O (some centres not stated),-,0,0,0,0
COc1ccc(/C=C/c2ccncc2)cc1,0,0,46,0,0
CCc1sc(C(=O)Nc2ccc3c(c2)OCO3)cc1C,-,0,42.5,0,124.2
COc1ccc2c(COC(=O)CCS(=O)(=O)c3ccccc3)cc(=O)oc2c1,0,0,-,0,0
CCOC(=O)c1cc2nc(Nc3ccc(OC)cc3)sc2s1,0,0,-,72,0
COc1ccc2c(c1)CCc1c(C(=O)NCCN3CCOCC3)noc1-2,0,0,-,0,0
COc1cc(C2C(C#N)=C(N)N(c3cccnc3)C3=C2C(=O)CCC3)ccc1O (configuration not stated),0,0,0,0,0
COc1ccc(CC(=O)Nc2ccc(-c3cn4ccccc4n3)cc2)cc1,183.8,0,-,0,0
Cc1ccc(NC(=O)Cn2c(O)c(N=NC(=O)c3cc4ccccc4cc3O)c3ccccc32)cc1,-,0,0,0,0
SMILES,HSF-1 act,SR-BI uptake up,Wnt act,SR-BI DiI inh,MITF TRPM1 HTS
CC1=CC(=O)C(Sc2ccc(C)cc2)=CC1=O,-,-,0,-,-
O=C(NCC(c1ccco1)N1CCCCC1)c1cccc(S(=O)(=O)Nc2ccc(F)cc2)c1 (configuration not stated),-,0,0,0,0
Cc1nc(COC(=O)c2c(C)nn(-c3ccccc3)c2C)cs1,0,0,0,0,86
O=C(NNC(=S)NC1CCCCC1)c1ccccc1O,0,0,0,118,0
COC(=O)c1nn(-c2ccc(C)cc2)c2nnc(Cc3ccccc3)c(=O)n12,0,0,36.7,0,0
CC(=O)c1ccc(OC(=O)Oc2ccc(C(C)=O)cc2)cc1,-,0,0,0,0
Cn1c(=O)oc2cc(S(=O)(=O)N3CCCC3)ccc21,0,0,0,0,-
COC(=O)c1ccccc1NC(=S)N(Cc1ccc2c(c1)OCO2)Cc1cc2ccc(OC)cc2[nH]c1=O,90,0,0,0,0
C=CCN1C(=O)[C@]2(OCCC=C[C@H]2C)c2cc(OC)ccc21,-,-,0,-,-
CN(C)S(=O)(=O)c1ccc2nc(NC(=O)c3cccnc3)sc2c1,0,0,38,0,0
Cc1cc(C(=O)N/N=C/c2ccc([N+](=O)[O-])cc2)c2ccccc2n1,0,0,0,0,0
CC(C)(C)OC(=O)N1C[C@@]23C[C@H](c4cccc(F)c4)[C@@H](C[C@@H]2S1(=O)=O)O3,-,-,0,-,-
COc1cc(/C=N/NC(=O)c2cccc(NC(=O)c3ccccc3)c2)ccc1O,0,0,0,0,0
COc1ccccc1NC(=O)COC(=O)c1c(C)nn(-c2ccccc2)c1C,-,0,0,0,100
O=C1NC(c2ccc(Br)cc2)=N/C1=C/c1ccco1,0,0,-,0,97.1
CCCC1CC(=O)NC1(C(=O)OCC)C(=O)OCC (configuration not stated),-,0,0,0,0
CCCS/C(N)=N/N=C/c1cc(C)ccc1O,59.6,0,-,0,123.0
Cc1cccc(C)c1OCCCCn1cnc2ccccc2c1=O,0,0,-,0,0
COc1cc(OC)c(C=CC(=O)c2ccccc2O)c(OC)c1,-,0,0,73,0
COc1ccc(OCC(=O)N2CCc3ccccc32)c([N+](=O)[O-])c1,-,-,0,-,-
O=C(Cc1ccc([N+](=O)[O-])cc1)OCc1c(F)cccc1Cl,56,0,0,0,0
CC(=O)N1c2ccc(S(=O)(=O)N3CCCC3)cc2CC1C(=O)NCc1ccc(N(C)C)cc1 (configuration not stated),57,-,0,0,0
O=C(Cn1nnc(N2CCCCC2)n1)NN=Cc1ccccc1O,-,-,0,-,-
Cc1nc(N2CCCCC2)sc1C(=O)c1ccc(SCCO)c([N+](=O)[O-])c1,0,0,0,77.5,0
CC1CN(CCC(=O)Nc2ccc3c(c2)OCO3)CC(C)O1 (configuration not stated),0,0,-,80,0
SMILES,HSF-1 act,SR-BI uptake up,Wnt act,SR-BI DiI inh,MITF TRPM1 HTS
O=C1NC[C@@H](CCCCN2C[C@H](Cc3ccc(O)cc3)N(CCc3ccc(O)cc3)C(=O)C2=O)N(CCc2ccccc2)C1=O,-,-,0,-,-
COc1ccc(C)cc1NC(=O)CSc1nnc(-c2ccc(Br)cc2)o1,0,0,0,0,0
COc1cc2sc3ccc(C#Cc4ccccn4)cc3c(=O)c2cc1OC,0,0,0,0,0
COc1ccccc1NC(=O)CSc1nnc(-c2ccc(C)cc2)o1,0,0,57.9,0,-
C[C@]12CC[C@@H]3c4cc(O)c(O)cc4CC[C@H]3[C@@H]1CC[C@@H]2O,85,0,0,0,0
COc1ccc(-c2ccc(-c3nnn(CC(C)=O)n3)cc2)cc1,0,0,-,0,0
